The values that follow come from ChEMBL document CHEMBL1806465, “Synthesis and biological evaluation of 4-nitro-substituted 1,3-diaryltriazenes as a novel class of potent antitumor agents” (Eur J Med Chem, 2011).

≈ marks a conversion by molar mass, not a printed value. Calls of active or inactive are those of the source. No cut-off for these calls is given here.

One data set concerns HeLa. Kind of data set: Cytotoxicity against human HeLa cells after 72 hrs by MTT assay. The data set is classed as functional, cell-based. Background: Tetrazolium assays rely on reduction of a dye to a coloured formazan, in cell work by metabolically active cells.
The nature of data set [1]: Solubility of the compound in DMSO. The data set is classed as physicochemical.
The nature of data set [2]: Stability of the compound in DMSO after 26.25 hrs by LC/MS/MS analysis in presence of 10% FBS. Particulars: cattle; for remaining at 26.25 h: DMSO with 10% FBS, read-out: Stability; for Stability: 26.25 h. The data set is classed as physicochemical.
A further data set relates to L1210. The data set can be described thus: Cytotoxicity against mouse L1210 cells at 32 uM. The data set is classed as functional.
A short description of data set [3]: Solubility of the compound in water. Particulars: buffer. The data set is classed as physicochemical.
A further data set concerns Nucleic Acid. The data set can be described thus: Binding affinity to calf thymus DNA assessed as change in melting temperature at compound to DNA ratio of 0.3. It counts as nucleic-acid assay. Particulars: Bos taurus. A digest of the protocol: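 ct-DNA sonicated, filtered, in Na-cacodylate buffer pH 7, I = 0.05 mol dm-3, 2 x 10^-5 mol dm-3 (as phosphate, ε260 = 6600); compound/DNA ratio 0.3. Absorbance at 260 nm followed versus temperature, compound absorbance subtracted, curves normalized. Tm taken from first-derivative maximum, confirmed by tangent method; ΔTm = Tm(complex) − Tm(free DNA), mean of ≥2 runs, error ±0.5 °C.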

The term solubility denotes the concentration that dissolves in the medium under given conditions. A high value points to a readily soluble substance. In the case of `COc1ccc(/C=C/C(=O)N(/N=N/c2cc(C(F)(F)F)ccc2Cl)c2cc(C(F)(F)F)ccc2Cl)c(OC)c1`, the outcome with HeLa was inactive. For the same molecule, the solubility in data set [1] is 84.4 µM (≈ 50 µg/mL).
The IC50 is the concentration needed to halve the response being measured. Read a high IC50 as lower potency. As for `O=C(c1ccccc1)N(/N=N/c1ccc([N+](=O)[O-])cc1C(F)(F)F)c1ccc([N+](=O)[O-])cc1C(F)(F)F`, inhibition in the data set with HeLa was half-maximal at 0.6 µM (IC50). The remaining at 26.25 h in data set [2] turned out to be 63%.
For `CC(=O)Oc1ccc(/C=C/C(=O)N(/N=N/c2cccc(F)c2)c2cccc(F)c2)cc1OC(C)=O`, the outcome in the data set with HeLa was inactive. The molecule further gave a solubility in data set [1] of 52.1 µM (≈ 25 µg/mL).
Consider `O=[N+]([O-])c1ccc(/N=N/Nc2ccc([N+](=O)[O-])cc2)cc1`, for which, in the data set on HeLa, the outcome was inactive.
In the case of `COc1ccc(/C=C/C(=O)N(/N=N/c2cc(C(F)(F)F)ccc2Cl)c2cc(C(F)(F)F)ccc2Cl)cc1OC`, the outcome in the data set on HeLa was inactive. Besides, the solubility in data set [1] came out at 28.1 µM (≈ 16.6 µg/mL).
As for `Clc1ccc(/N=N/Nc2ccc(Cl)c(Cl)c2)cc1Cl`, the solubility in data set [1] was found to be 74.6 µM (≈ 25 µg/mL).
`CC(=O)Oc1ccc(/C=C/C(=O)N(/N=N/c2ccc(Cl)c(C(F)(F)F)c2)c2ccc(Cl)c(C(F)(F)F)c2)cc1OC(C)=O` came in with an IC50 with HeLa of 43 µM.
In the data set on HeLa, `O=C(CCl)N(/N=N/c1ccc([N+](=O)[O-])cc1Cl)c1ccc([N+](=O)[O-])cc1Cl` returned a 50% inhibitory concentration (IC50) of 0.55 µM.
Molecule `O=C(c1ccccc1F)N(/N=N/c1ccc([N+](=O)[O-])cc1Br)c1ccc([N+](=O)[O-])cc1Br` had an IC50 in the data set on HeLa of 1.2 µM. This IC50 is about 2.2-fold higher than that of the molecule before.
Take `FC(F)(F)c1cc(Cl)ccc1/N=N/Nc1ccc(Cl)cc1C(F)(F)F`: in the data set with HeLa, the outcome was inactive. The concentration in solution in data set [1] (solubility) was 62.2 µM (≈ 25 µg/mL).
Regarding `O=C(c1ccccc1C(F)(F)F)N(/N=N/c1ccc([N+](=O)[O-])cc1C(F)(F)F)c1ccc([N+](=O)[O-])cc1C(F)(F)F`, in the data set with HeLa, the IC50 came out at 5.35 µM.
As for `CC(=O)NCC(=O)O.N=C(N)c1ccc(/N=N/Nc2ccc(C(=N)N)cc2)cc1` [DIMINAZEN ACETURATE], the IC50 in the data set on HeLa came out at 183 µM. In the data set with L1210, this molecule gave an Activity of 50%.
`COC(=O)N(/N=N/c1ccc([N+](=O)[O-])cc1Cl)c1ccc([N+](=O)[O-])cc1Cl` had an IC50 with HeLa of 0.98 µM.
On the same count and under the same terms, with `CC(=O)OCC(=O)N(/N=N/c1ccc([N+](=O)[O-])cc1Br)c1ccc([N+](=O)[O-])cc1Br` the figure was 0.49 µM; with `O=C(c1ccc(C(F)(F)F)cc1)N(/N=N/c1ccc([N+](=O)[O-])cc1Cl)c1ccc([N+](=O)[O-])cc1Cl`, 1.06 µM.
Consider `COc1cc(/C=C/C(=O)N(/N=N/c2cc(C(F)(F)F)ccc2Cl)c2cc(C(F)(F)F)ccc2Cl)ccc1OC(C)=O`, for which the result with HeLa was inactive. In data set [1], the concentration in solution (solubility) came to 40.3 µM (≈ 25 µg/mL).
For `Clc1ccc(Cl)c(/N=N/Nc2cc(Cl)ccc2Cl)c1` the same measures were “inactive” and 37.3 µM (≈ 12.5 µg/mL).
As for `O=C(c1cccc(F)c1)N(/N=N/c1ccc([N+](=O)[O-])cc1C(F)(F)F)c1ccc([N+](=O)[O-])cc1C(F)(F)F`, in the data set with HeLa, the IC50 came to 0.88 µM.
On to `COc1cc(/C=C/C(=O)N(/N=N/c2cc(C(F)(F)F)ccc2Cl)c2cc(C(F)(F)F)ccc2Cl)cc(OC)c1`, for which the outcome in the data set with HeLa was inactive. In data set [1], this molecule yielded a solubility of 24.1 µM (≈ 14.3 µg/mL).
For `Fc1ccc(/N=N/Nc2ccc(F)cc2F)c(F)c1` the same measures were “inactive” and 186 µM (≈ 50 µg/mL).
Regarding `CC(=O)N(/N=N/c1ccc([N+](=O)[O-])cc1C(F)(F)F)c1ccc([N+](=O)[O-])cc1C(F)(F)F`, the remaining at 26.25 h in data set [2] was found to be 51%.
With `CC(=O)N(/N=N/c1ccc([N+](=O)[O-])cc1)c1ccc([N+](=O)[O-])cc1`, the half-inhibitory concentration (IC50) in the data set with HeLa worked out at 63 µM.
Consider `CC(=O)OCC(=O)N(/N=N/c1ccc([N+](=O)[O-])cc1Cl)c1ccc([N+](=O)[O-])cc1Cl`, for which, in the data set on HeLa, the IC50 amounted to 0.35 µM.
For `CC(=O)N(/N=N/c1ccc(Cl)c(C(F)(F)F)c1)c1ccc(Cl)c(C(F)(F)F)c1`, the IC50 in the data set with HeLa worked out at 50.6 µM.
As to `O=[N+]([O-])c1ccc(N=NNc2ccc([N+](=O)[O-])cc2)cc1`, the solubility in data set [1] was found to be 43.5 µM (≈ 12.5 µg/mL). This counts as double-digit micromolar.
In the data set with HeLa, `O=C(c1ccc(C(F)(F)F)cc1)N(/N=N/c1ccc([N+](=O)[O-])cc1C(F)(F)F)c1ccc([N+](=O)[O-])cc1C(F)(F)F` came in with a half-maximal inhibitory concentration (IC50) of 0.69 µM.
On the same count and under the same terms, next, `O=C(c1ccc(F)cc1)N(/N=N/c1ccc([N+](=O)[O-])cc1C(F)(F)F)c1ccc([N+](=O)[O-])cc1C(F)(F)F`: 1 µM.
Turning to `Fc1cccc(/N=N/Nc2cccc(F)c2)c1`, the outcome in the data set with HeLa was inactive. The molecule also had a solubility in data set [1] of 214 µM (≈ 50 µg/mL).
As to `O=[N+]([O-])c1ccc(/N=N/Nc2ccc([N+](=O)[O-])cc2Cl)c(Cl)c1`, the solubility entry in data set [3] is “Insoluble”. In addition, the midpoint of inhibition in the data set with HeLa, the IC50, lay at 3.01 µM. The result with Nucleic Acid was inactive. The Stability entry in data set [2] is given as “Stable”.
In the data set with HeLa, `O=C(Cc1ccccc1)N(/N=N/c1ccc([N+](=O)[O-])cc1Cl)c1ccc([N+](=O)[O-])cc1Cl` came in with an IC50 of 0.53 µM.
In the data set on HeLa, `O=C(c1cccc(F)c1)N(/N=N/c1ccc([N+](=O)[O-])cc1Cl)c1ccc([N+](=O)[O-])cc1Cl` had an IC50 of 2.5 µM.
On the same count and under the same terms, next, `O=C(c1ccccc1C(F)(F)F)N(/N=N/c1ccc([N+](=O)[O-])cc1Cl)c1ccc([N+](=O)[O-])cc1Cl`: 10.6 µM; `O=C(c1ccccc1)N(/N=N/c1ccc([N+](=O)[O-])cc1Br)c1ccc([N+](=O)[O-])cc1Br`: 1.53 µM.
Same read-out and setting: with `O=C(c1ccccc1C(F)(F)F)N(/N=N/c1ccc([N+](=O)[O-])cc1Br)c1ccc([N+](=O)[O-])cc1Br` the figure was 13.3 µM; with `O=C(c1cccc(C(F)(F)F)c1)N(/N=N/c1ccc([N+](=O)[O-])cc1Br)c1ccc([N+](=O)[O-])cc1Br`, 1.12 µM.
On to `CC(=O)N(/N=N/c1cccc(F)c1)c1cccc(F)c1`, for which, in the data set on HeLa, the outcome was inactive. Moreover, the concentration in solution in data set [1] (solubility) came to 182 µM (≈ 50 µg/mL).
The molecule `O=C(CCl)N(/N=N/c1ccc([N+](=O)[O-])cc1C(F)(F)F)c1ccc([N+](=O)[O-])cc1C(F)(F)F` gave an IC50 in the data set with HeLa of 0.8 µM.
As for `O=[N+]([O-])c1ccc(/N=N/Nc2ccc([N+](=O)[O-])cc2Br)c(Br)c1`, the solubility result in data set [3] is listed as “Insoluble”. In addition, in the data set on HeLa, inhibition was half-maximal at 0.94 µM (IC50).
Take `Clc1cc(Cl)c(/N=N/Nc2cc(Cl)c(Cl)cc2Cl)cc1Cl`: in the data set on HeLa, the result was inactive. In addition, the solubility in data set [1] amounted to 41.3 µM (≈ 16.7 µg/mL).
In the case of `O=C(c1ccccc1F)N(/N=N/c1ccc([N+](=O)[O-])cc1C(F)(F)F)c1ccc([N+](=O)[O-])cc1C(F)(F)F`, in the data set on HeLa, inhibition was half-maximal at 0.8 µM (IC50).
For `O=[N+]([O-])c1ccc(/N=N/Nc2ccc([N+](=O)[O-])cc2F)c(F)c1`, in data set [3], the solubility result is “Insoluble”.
For `O=C(c1cccc(C(F)(F)F)c1)N(/N=N/c1ccc([N+](=O)[O-])cc1C(F)(F)F)c1ccc([N+](=O)[O-])cc1C(F)(F)F`, in the data set with HeLa, 0.75 µM corresponded to half-maximal inhibition (IC50).
For the molecule `CCOC(=O)CC(=O)N(/N=N/c1ccc([N+](=O)[O-])cc1C(F)(F)F)c1ccc([N+](=O)[O-])cc1C(F)(F)F`, the midpoint of inhibition in the data set with HeLa, the IC50, lay at 0.3 µM.
With `COc1cc(/C=C/C(=O)N(/N=N/c2ccc(Cl)c(C(F)(F)F)c2)c2ccc(Cl)c(C(F)(F)F)c2)ccc1OC(C)=O`, in the data set with HeLa, the outcome was inactive. This molecule showed a solubility in data set [1] of 16.8 µM (≈ 10.4 µg/mL).
On to `O=C(c1cccc(C(F)(F)F)c1)N(/N=N/c1ccc([N+](=O)[O-])cc1Cl)c1ccc([N+](=O)[O-])cc1Cl`, for which inhibition in the data set on HeLa was half-maximal at 1.18 µM (IC50).
For the molecule `Fc1ccc(/N=N/Nc2ccc(F)c(F)c2)cc1F`, the result in the data set on HeLa was inactive. Also, the concentration in solution in data set [1] (solubility) came to 186 µM (≈ 50 µg/mL).
In the data set on HeLa, `O=C(c1ccc(F)cc1)N(/N=N/c1ccc([N+](=O)[O-])cc1Br)c1ccc([N+](=O)[O-])cc1Br` registered an IC50 of 0.58 µM.
The molecule `O=C(c1ccccc1F)N(/N=N/c1ccc([N+](=O)[O-])cc1Cl)c1ccc([N+](=O)[O-])cc1Cl` had a 50% inhibitory concentration (IC50) with HeLa of 2.35 µM.
As for `O=[N+]([O-])c1ccc(/N=N/Nc2ccc([N+](=O)[O-])cc2C(F)(F)F)c(C(F)(F)F)c1`, in data set [3], the solubility entry was “Insoluble”. Further, in data set [2], the Stability result is “Stable”.
The molecule `O=C(c1ccccc1)N(/N=N/c1ccc([N+](=O)[O-])cc1Cl)c1ccc([N+](=O)[O-])cc1Cl` gave an IC50 with HeLa of 0.59 µM. For the same molecule, in data set [2], the remaining at 26.25 h came out at 9%.
